Test results reported in ChEMBL document CHEMBL5247671, “Design and Synthesis of Pyrazole-Based Macrocyclic Kinase Inhibitors Targeting BMPR2” (ACS Med Chem Lett, 2023).

Key:
[1] = target: T1, Glycogen synthase kinase-3 beta (Homo sapiens, UniProt P49841); experiment: Binding affinity to recombinant GSK3B (unknown origin) assessed as change in melting temperature at 10 uM by DSF assay
How it was run: (§1)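 Differential scanning fluorimetry on an in-house panel of 90 recombinant kinases. Stabilization is read as the shift in melting temperature (ΔTm) relative to ligand-free protein. Staurosporine served as the positive control, and binding was also compared against its ΔTm.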
Target sequence in this assay (P49841 whole entry, looked up): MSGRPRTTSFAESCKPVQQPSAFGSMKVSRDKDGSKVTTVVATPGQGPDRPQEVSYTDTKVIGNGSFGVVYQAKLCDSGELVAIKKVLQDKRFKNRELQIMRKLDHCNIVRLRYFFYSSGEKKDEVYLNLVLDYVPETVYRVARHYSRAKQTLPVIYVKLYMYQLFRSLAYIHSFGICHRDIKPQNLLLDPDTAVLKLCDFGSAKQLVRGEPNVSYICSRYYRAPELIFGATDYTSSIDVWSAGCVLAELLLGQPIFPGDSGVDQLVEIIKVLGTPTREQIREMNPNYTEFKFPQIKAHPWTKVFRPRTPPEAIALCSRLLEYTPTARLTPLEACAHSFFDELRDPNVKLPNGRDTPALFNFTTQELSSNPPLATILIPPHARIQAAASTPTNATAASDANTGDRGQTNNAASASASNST

[2] = system: BMP2-inducible protein kinase (Homo sapiens); experiment: Binding affinity to recombinant BMP2K (unknown origin) assessed as change in melting temperature at 10 uM by DSF assay
[3] = target: T2, Serine/threonine-protein kinase 3 (Homo sapiens) (UniProt Q13188); experiment: Binding affinity to recombinant STK3 (unknown origin) assessed as change in melting temperature at 10 uM by DSF assay; how it was run: as §1
T2 sequence (whole entry): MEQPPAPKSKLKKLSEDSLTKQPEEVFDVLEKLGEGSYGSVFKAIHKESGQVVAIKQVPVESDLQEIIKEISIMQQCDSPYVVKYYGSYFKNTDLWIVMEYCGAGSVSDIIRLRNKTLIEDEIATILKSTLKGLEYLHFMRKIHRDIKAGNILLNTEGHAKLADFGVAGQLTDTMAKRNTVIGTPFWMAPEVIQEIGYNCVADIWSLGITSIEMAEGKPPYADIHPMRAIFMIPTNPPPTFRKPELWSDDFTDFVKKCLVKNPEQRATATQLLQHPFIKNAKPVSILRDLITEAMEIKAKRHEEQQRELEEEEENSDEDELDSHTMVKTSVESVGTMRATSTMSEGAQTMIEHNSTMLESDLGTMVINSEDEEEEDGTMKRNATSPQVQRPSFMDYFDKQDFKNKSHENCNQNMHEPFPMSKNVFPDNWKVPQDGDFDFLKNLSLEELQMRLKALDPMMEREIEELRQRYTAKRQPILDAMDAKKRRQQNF

[4] = target: T3, Bone morphogenetic protein receptor type-2 (Homo sapiens, UniProt Q13873); experiment: Inhibition of BMPR2 (174 to end residues) (unknown origin) using MBP as substrate incubated for 60 mins in presence of ATP by ADP Glo assay
T3 sequence (Q13873 whole entry): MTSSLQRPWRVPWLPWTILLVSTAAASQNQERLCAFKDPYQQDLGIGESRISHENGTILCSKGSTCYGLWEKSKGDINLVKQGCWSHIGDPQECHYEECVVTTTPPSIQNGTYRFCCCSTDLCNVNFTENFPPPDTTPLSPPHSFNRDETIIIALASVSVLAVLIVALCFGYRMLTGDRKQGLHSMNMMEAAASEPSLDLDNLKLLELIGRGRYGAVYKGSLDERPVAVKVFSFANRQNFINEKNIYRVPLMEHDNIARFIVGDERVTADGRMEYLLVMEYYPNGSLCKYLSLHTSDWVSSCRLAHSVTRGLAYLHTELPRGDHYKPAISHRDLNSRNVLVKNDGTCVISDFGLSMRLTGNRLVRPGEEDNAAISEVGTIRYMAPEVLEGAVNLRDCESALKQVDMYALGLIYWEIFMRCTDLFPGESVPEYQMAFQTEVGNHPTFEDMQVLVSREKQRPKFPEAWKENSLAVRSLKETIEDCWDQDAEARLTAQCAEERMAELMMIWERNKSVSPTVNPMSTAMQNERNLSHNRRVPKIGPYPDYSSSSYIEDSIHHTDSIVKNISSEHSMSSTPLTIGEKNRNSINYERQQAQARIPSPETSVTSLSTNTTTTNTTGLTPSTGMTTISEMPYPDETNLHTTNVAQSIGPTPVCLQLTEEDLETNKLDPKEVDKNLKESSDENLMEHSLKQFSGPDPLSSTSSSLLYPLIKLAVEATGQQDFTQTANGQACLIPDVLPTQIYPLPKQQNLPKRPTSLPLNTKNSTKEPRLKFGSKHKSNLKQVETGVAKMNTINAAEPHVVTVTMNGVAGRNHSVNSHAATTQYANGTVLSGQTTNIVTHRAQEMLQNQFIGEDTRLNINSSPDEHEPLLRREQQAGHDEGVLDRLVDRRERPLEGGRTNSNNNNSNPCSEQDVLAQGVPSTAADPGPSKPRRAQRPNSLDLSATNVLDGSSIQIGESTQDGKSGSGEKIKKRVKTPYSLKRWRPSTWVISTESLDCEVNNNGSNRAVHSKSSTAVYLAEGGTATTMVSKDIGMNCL
How it was run: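 Enzymatic inhibition of the BMPR2 kinase was read out by ADP-Glo detection of ADP formed, and IC50 values were derived from concentration–response data.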

[5] = target: T1, Glycogen synthase kinase-3 beta; experiment: Inhibition of N-terminal NanoLuc-fused full length lysed GSK3B (unknown origin) transfected in HEK293T cells incubated for 2 hrs in presence of tracer K8 by NanoBRET assay; format: cell-based
How it was run: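 GSK3B NanoBRET run in the lysed mode, with cells permeabilized by digitonin to bypass compound cell penetration. EC50 values were derived from tracer displacement.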
Target sequence in this assay (P49841 whole entry): as the sequence (P49841 whole entry, looked up) above

[6] = target: T4, Bone morphogenetic protein receptor type-2 (Homo sapiens) (UniProt Q13873); experiment: Binding affinity to recombinant BMPR2 (unknown origin) assessed as change in melting temperature at 10 uM by DSF assay; how it was run: as §1
T4 sequence (whole entry): T3 sequence (Q13873 whole entry)

[7] = target: Glycogen synthase kinase-3 alpha (Homo sapiens, UniProt P49840); experiment: Inhibition of N-terminal NanoLuc-fused full length GSK3A (unknown origin) transfected in HEK293T cells incubated for 2 hrs in presence of tracer K8 by NanoBRET assay; format: cell-based
Chain of Glycogen synthase kinase-3 alpha (P49840 whole entry, the tested form may be a part): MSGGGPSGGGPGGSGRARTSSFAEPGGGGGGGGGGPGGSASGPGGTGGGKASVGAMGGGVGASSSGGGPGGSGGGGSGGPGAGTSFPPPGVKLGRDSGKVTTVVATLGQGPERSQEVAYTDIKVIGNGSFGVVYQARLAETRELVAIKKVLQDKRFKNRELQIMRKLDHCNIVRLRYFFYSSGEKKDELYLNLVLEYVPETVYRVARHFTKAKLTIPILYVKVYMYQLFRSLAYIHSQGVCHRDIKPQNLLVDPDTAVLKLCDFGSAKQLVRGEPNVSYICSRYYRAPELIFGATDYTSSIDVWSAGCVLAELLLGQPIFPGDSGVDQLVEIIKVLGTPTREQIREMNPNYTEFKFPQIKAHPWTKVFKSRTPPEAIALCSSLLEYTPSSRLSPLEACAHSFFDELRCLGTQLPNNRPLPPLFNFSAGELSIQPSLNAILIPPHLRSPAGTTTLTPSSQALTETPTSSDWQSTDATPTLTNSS
How it was run: (§2)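 Cellular target engagement by NanoBRET in intact cells expressing NanoLuc-fused GSK3A or GSK3B, with EC50 values derived from tracer displacement.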

[8] = target: T1, Glycogen synthase kinase-3 beta; experiment: Inhibition of N-terminal NanoLuc-fused full length intact GSK3B (unknown origin) transfected in HEK293T cells incubated for 2 hrs in presence of tracer K8 by NanoBRET assay; format: cell-based; how it was run: as §2
Target sequence in this assay (P49841 whole entry): as the sequence (P49841 whole entry, looked up) above

TGF-beta receptor type-1 = target: T5, TGF-beta receptor type-1 (Homo sapiens, UniProt P36897); experiment: Inhibition of ALK5 (unknown origin) assessed as dissociation constant
T5 sequence (P36897 whole entry): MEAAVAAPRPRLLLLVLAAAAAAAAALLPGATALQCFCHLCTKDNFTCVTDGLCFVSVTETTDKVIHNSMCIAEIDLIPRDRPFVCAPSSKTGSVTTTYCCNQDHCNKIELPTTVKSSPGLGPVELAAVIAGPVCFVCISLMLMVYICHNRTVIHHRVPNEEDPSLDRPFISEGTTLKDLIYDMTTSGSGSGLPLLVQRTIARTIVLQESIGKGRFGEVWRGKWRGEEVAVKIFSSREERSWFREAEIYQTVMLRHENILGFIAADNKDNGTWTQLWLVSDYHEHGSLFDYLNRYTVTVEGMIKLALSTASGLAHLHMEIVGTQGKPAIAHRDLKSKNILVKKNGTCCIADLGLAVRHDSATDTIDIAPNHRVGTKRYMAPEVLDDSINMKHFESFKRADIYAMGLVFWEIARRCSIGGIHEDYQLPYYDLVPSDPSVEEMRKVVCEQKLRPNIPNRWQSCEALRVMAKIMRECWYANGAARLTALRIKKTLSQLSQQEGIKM

[9] = target: T4, Bone morphogenetic protein receptor type-2 (Homo sapiens); experiment: Binding affinity to BMPR2 (unknown origin) assessed as change in enthalpy by ITC assay
How it was run: (§3)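 Binding measured by isothermal titration calorimetry against the recombinant BMPR2 kinase domain. Thermodynamic binding parameters, including the dissociation constant, were derived from the titration data.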

[10] = target: T3, Bone morphogenetic protein receptor type-2; experiment: Inhibition of BMPR2 (unknown origin) assessed as dissociation constant by ITC assay; how it was run: as §3
[11] = target: T4, Bone morphogenetic protein receptor type-2 (Homo sapiens); experiment: Binding affinity to BMPR2 (unknown origin) assessed as change in entropy by ITC assay; how it was run: as §3

ΔTm [1]	ΔTm [2]	ΔTm [3]	IC50 [4]	ΔTm [6]	SMILES	IC50 [5]	IC50 [7]	IC50 [8]	Kd (TGF-beta receptor type-1)	deltaH [9]	Kd [10]	deltaS [11]
> 5 °C	> 5 °C	> 5 °C	–	–	O=C1NCCCCCCNc2nccc(n2)Nc2cc1[nH]n2	–	–	–	–	–	–	–
4.9 °C	–	–	630 nM	4.6 °C	O=C1NCCCCCNc2nccc(n2)Nc2cc1[nH]n2	3500 nM	> 45000 nM	> 45000 nM	–	–	–	–
7.2 °C	–	–	461 nM	5 °C	O=C1NCCc2cccc(c2)Nc2nccc(n2)Nc2cc1[nH]n2	–	–	–	–	–	–	–

SMILES	ΔTm [1]	ΔTm [2]	ΔTm [3]	IC50 [4]	ΔTm [6]	IC50 [5]	IC50 [7]	IC50 [8]	Kd (TGF-beta receptor type-1)	deltaH [9]	Kd [10]	deltaS [11]
N#CCc1ccc(Nc2nccc(Nc3cc(C4CC4)[nH]n3)n2)cc1	14 °C	–	–	36.2 nM	9.2 °C	1.2 nM	4 nM	3.8 nM	324 nM	-9.61 kcal/mol	186 nM	-1.97 cal/mol.K
